Source: PMC5204042 (Journal of Breast Cancer, 2016)
In brackets after ≈: the same amount, converted by molar mass. Entries after “also recorded” stand apart in the source; their conditions may differ.

Experiments:
Format in all cases: cell-based
MDAMB-231 cells = test: DNA fragmentation
PKCα = PKCα (Homo sapiens, UniProt P17252); test: Immunoblotting to detect PKCα translocation from cytosol to plasma membrane; settings: MDAMB-231, compound at IC50, 30 minutes, cytosolic PKCα normalized to 100%
caspase-3 = test: Caspase-3 activity assay; settings: MDAMB-231, compound at IC50, 24 hours, vs untreated
cytochrome c = test: Mitochondrial cyt c release, immunofluorescence; settings: MDAMB-231, compound at IC50, 24 hours
Outline: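 Mitochondria were labelled with MitoTracker Red (200 nM, 45 min), and cytochrome c was immunostained with an anti-cyt c antibody followed by FITC anti-mouse secondary (4 h, 37 °C). Coverslips were mounted and examined by fluorescence microscopy for cyt c relocation.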

[1] = system: MCF-7 breast cancer cells; test: MTT viability assay, MCF-7; settings: Homo sapiens, MCF7, 48 h, read-out: Anticancer activity (IC50 ± SD) MCF-7
caspase-9 = test: Caspase-9 activity assay; settings: MDAMB-231, compound at IC50, 24 hours, vs untreated

COc1cc(/C=C/C(=O)CC(=O)/C=C/c2ccc(O)c(OC)c2)ccc1O [Curcumin]
genomic DNA fragmentation (MDAMB-231 cells; MDAMB-231, compound at IC50, 12 hours, agarose gel): produced distinct DNA fragments; also recorded: showed DNA fragments of different sizes
genomic DNA fragmentation in presence of NAC (MDAMB-231 cells; MDAMB-231 preincubated with NAC (5 mM)): intact gDNA with no visible appearance of DNA fragments
translocation of PKC from cytosol to the plasma membrane (PKCα): 17%±1.9%
increase in caspase-3 activity (caspase-3): 65%
release of cyt c from mitochondria to cytosol (cytochrome c): release of cyt c
IC50 [1]: 5 ± 0.8 µg/mL (≈ 13.6 µM)
increase in caspase-9 activity (caspase-9): 35%
